Diaph inh CS: inhibits diaphorase or chemically oxidizes, flagging diaphorase assay artifacts; AID 1217; diaphorase resazurin-to-resorufin fluorescence, NADH, 16 min; bacterial (C. kluyveri) enzyme, not human; 190,000 tested, 0.69% active; inhibition, % at 20 µM;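 active means primary screen inhibition at 20 µM above a set limit, cut at about 50% in these data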;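 further: plate controls were DMSO with full reaction for no effect and wells lacking NADH for full effect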
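Test system: diaphorase enzyme from Clostridium kluyveri; amount: diaphorase at 0.14 U/mL in enzyme working solution; detection: fluorescence of resorufin formed from resazurin, Ex 544/Em 590 nm; times: reaction incubation of 16 min at room temperature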
PMI activator: phosphomannose isomerase (human) activation; purified human PMI, coupled resazurin fluorescence, 20 min; stronger effect = higher value; 1 = vehicle control, 0 substrate-free wells; 190,000 tested, 0.005% active; P34949; activation factor at 20 µM; AID 1214;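 active means activation factor of 2 or more at 20 µM, relative to plate controls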
Target sequence (P34949 whole entry, looked up): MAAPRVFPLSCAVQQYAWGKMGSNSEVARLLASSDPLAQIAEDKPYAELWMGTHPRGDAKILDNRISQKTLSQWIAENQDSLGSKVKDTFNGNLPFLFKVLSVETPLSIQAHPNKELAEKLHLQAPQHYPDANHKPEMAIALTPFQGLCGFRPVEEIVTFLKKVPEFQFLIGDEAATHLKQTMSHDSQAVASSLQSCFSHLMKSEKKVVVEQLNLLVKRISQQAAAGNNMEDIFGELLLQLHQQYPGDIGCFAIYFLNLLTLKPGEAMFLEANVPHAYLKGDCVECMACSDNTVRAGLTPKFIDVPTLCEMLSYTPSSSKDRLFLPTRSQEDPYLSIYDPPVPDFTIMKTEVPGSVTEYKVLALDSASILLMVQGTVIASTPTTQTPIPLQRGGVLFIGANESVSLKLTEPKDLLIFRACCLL
PMI act hi M6P: PMI (human) activation, high substrate | P34949 | coupled PMI enzyme assay, resazurin fluorescence, 20 min; stronger effect = higher value; 1 = untreated enzyme, 0 = substrate-free blank | activation factor at 20 µM | 190,000 tested, 0.34% active;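 active means activation factor of 2 or more at 20 µM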
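Test system: human phosphomannose isomerase with PGI, G6PDH, diaphorase coupling enzymes; amount: 15 ng/mL PMI; incubation: enzyme reaction with compound 20 min at room temperature; technique: resorufin fluorescence (Ex 544/Em 590 nm) from resazurin via diaphorase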
FLuc inh counter: counter-screen for luciferase assay inhibitors: firefly luciferase inhibition; ATPLite firefly luciferase biochemical luminescence, 10 min; inhibition, % at 10 µM; 200,000 tested, 1.5% active; AID 1006;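 active means inhibition above about 50% when tested at 10 µM, limit read from the data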
FLuc stim CS: firefly luciferase counter-screen for stimulation assays | ATPlite luciferase biochemical, luminescence, 10 min; 0 = ATP-free wells, 1 = DMSO control | 200,000 tested, under 10 active | activation factor at 10 µM | P08659;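 active means luciferase activation factor, scaled between plate controls, of at least 2 with compound at 10 µM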
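Assay system: Luciferase/luciferin detection reagent, cell-free biochemical luciferase assay / Read-out: luciferase activation / Benchmarks: No-ATP low control, compound-free enzyme-plus-ATP high control / Medium: PBS buffer for ATP / Detection: luminescence measurement of luciferase light output / Schedule: 10 min at ambient temperature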
Diaphorase act: counter-screen for diaphorase-based assays: diaphorase activators and chemical reducers. Diaphorase/resazurin coupled assay, resorufin fluorescence, 16 min; stronger effect = higher value; 1 = vehicle wells, 0 = NADH-free wells. activation factor at 20 µM. 190,000 tested, 0.005% active;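 active means diaphorase activity raised at least twofold by the compound at 20 µM; inactive means activation factor below 2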
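Material: purified diaphorase enzyme from Clostridium kluyveri / Medium: HEPES pH 7.4 buffer with MgCl2 and Tween 20 / Schedule: enzyme reaction of 16 min at room temperature / Measured by: resorufin fluorescence, excitation 544 nm, emission 590 nm / Evaluation: rise in resorufin formation, marking diaphorase activation or chemical reduction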
Numbers without * were called inactive; . = no result shown. A selection: hits, their analogues and other compounds. The true share with any hit is near 2.5%.

SMILES	Diaph inh CS	PMI activator	PMI act hi M6P	FLuc inh counter	FLuc stim CS	Diaphorase act
COc1cccc(C(=O)/C=C/Nc2cccc(O)c2)c1	12	0.9	1	96*	0	0.9
CCOc1ccc(-c2cn3ccccc3n2)cc1	-5	1	1	97*	0	1
CCCCN=C1NN=C(c2ccc(C)c(C)c2)CS1	-12	1	1.1	6	0.9	1.1
COCC(C)N1C(=O)Cc2c1nc(N)c1c(N)nc(N3CCN(c4ccccc4F)CC3)c(C#N)c21 (configuration not stated)	60*	0.3	0.3	0	1	0.4
CCCSc1cc(NCCOC(=O)CCC)c([N+](=O)[O-])c2nonc12	51*	0.6	0.5	-5	1.1	0.5
C=C(C(=O)c1ccccc1)C(CC(=O)c1ccccc1)c1ccccc1 (configuration not stated)	14	0.9	0.8	3	1	0.9
CCCC(=O)OCCNc1cc(SCc2ccco2)c2nonc2c1[N+](=O)[O-]	71*	0.7	0.6	7	0.9	0.3
O=C(Nc1ccccc1)ON=C1CCCC1	13	0.9	1	9	0.9	0.9
CN(C)C(=O)c1c(C(F)(F)F)nn(C)c1Cl	-10	1.2	1.1	-4	1	1.1
O=c1c2cn[nH]c2[nH]c(=S)n1-c1ccccc1	61*	1	1	-6	1.1	0.4
CC(=O)Sc1nc(-c2ccccc2)[nH]c1S(=O)(=O)c1ccc(C)cc1	36	1.4	2.2*	-1	1	0.6
O=C(NCC1OCCCN1S(=O)(=O)c1cc(F)ccc1F)C(=O)NC1CCCCC1 (configuration not stated)	-1	1	1	-5	1	1
CC1OC(OCC2OC(Oc3c(-c4ccc(O)cc4)oc4cc(O)cc(O)c4c3=O)C(O)C(O)C2O)C(O)C(O)C1O (configuration not stated)	12	1	0.8	-6	1.1	0.9
CCOC(=O)c1[nH]c(C=O)c(C(=O)OCC)c1C	.	.	.	-2	1	.
COc1ccc(-c2csc(C)n2)cc1	13	1	1	26	0.7	0.9
N#C/C(=C\c1ccncc1)c1nc2ccccc2[nH]1	11	1.1	0.9	1	1	0.9
CCC(C)c1ccc(NC(=O)c2cccs2)cc1 (configuration not stated)	11	1	1	75*	0.3	0.9
CN(C)c1ccc(/C=N/N=C2/NC(=O)/C(=C/c3ccc([N+](=O)[O-])cc3)S2)cc1	-10	0.9	0.9	89*	0.1	1.1
CC(=O)c1ccc(N2CCN(C(=O)c3cc(-c4cccnc4)nc4ccc(Br)cc34)CC2)cc1	52*	0.7	0.8	2	1	0.5
CCn1cc(C(=O)O)c(=O)c2cc(OC)ccc21	10	0.8	0.8	5	0.9	0.9
COc1ccc(-c2cc(=O)c3cc(C)ccc3[nH]2)cc1	2	1.3	1.2	82*	0.2	1
O=C(Cc1c(C(=O)O)[nH]c2ccccc12)NCCN1CCN(c2ccccc2F)CC1	12	0.9	0.9	-5	1	0.9
Cc1ncc(CN2CCCC(CCC(=O)NCc3ccc(F)c(F)c3)C2)s1 (configuration not stated)	1	1	1	-7	1.1	1
Clc1ccccc1/C=N/NC1=Nc2cccc3cccc1c23	14	1	0.9	31	0.7	0.9
CCc1nnc(/N=C/c2c(O)n(-c3ccc(Cl)cn3)c(=O)c3ccccc23)s1	37	1.3	1.2	66*	0.3	0.6
N/C(Cc1ccc(Cl)cc1Cl)=N\OC(=O)c1ccccc1	0	0.9	1	-5	1	1
CC1=CN2C(=N)/C(=C/c3ccc(C)o3)C(=O)N=C2S1	0	0.9	1	80*	0.2	1
Cc1ccc(S(=O)(=O)N/N=C\c2ccc([N+](=O)[O-])o2)cc1	23	1.5	2.1*	-8	1.1	0.8
O=C(N/N=C/C(Cl)=C/c1ccccc1)c1ccco1	19	0.9	1	64*	0.4	0.8
COc1cccc(-c2nnc(Nc3nc4c(F)cccc4s3)o2)c1	-15	1.2	1.2	88*	0.1	1.1

Source: PubChem
